Assay results as given in ChEMBL document CHEMBL1128317, “Phenoxypropylamines: a new series of squalene synthase inhibitors” (J Med Chem, 1995).
pIC50: −log10 of the molar value.

Target: T1, Squalene synthase (Rattus norvegicus, UniProt Q02769)
T1 sequence (Q02769 whole entry): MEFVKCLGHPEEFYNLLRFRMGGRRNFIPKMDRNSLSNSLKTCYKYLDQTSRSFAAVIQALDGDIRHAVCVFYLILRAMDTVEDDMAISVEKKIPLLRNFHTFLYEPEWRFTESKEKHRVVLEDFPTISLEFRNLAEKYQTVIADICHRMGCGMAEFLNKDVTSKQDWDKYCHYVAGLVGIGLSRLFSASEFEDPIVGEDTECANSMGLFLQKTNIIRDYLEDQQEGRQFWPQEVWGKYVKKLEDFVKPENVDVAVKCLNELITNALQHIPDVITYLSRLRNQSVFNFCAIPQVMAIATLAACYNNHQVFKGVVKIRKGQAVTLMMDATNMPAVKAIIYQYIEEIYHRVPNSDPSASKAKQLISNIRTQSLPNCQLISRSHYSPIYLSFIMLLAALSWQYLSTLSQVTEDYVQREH
Assay: Inhibition of rat microsomal squalene synthase
In short: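 Rat liver microsomal protein (20 μg) incubated at 37 °C in 50 mM potassium phosphate with 4.95 mM MgCl2, 9.9 mM KF and 0.9 mM NADPH. 1-[3H]farnesyl pyrophosphate was added to 20 μM final, and the reaction was stopped after 15 min with 4% KOH. Labeled squalene was isolated on a C18 column. IC50 was derived from % inhibition versus controls (duplicates per concentration, 6–8 controls).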

SMILES	pIC50
CC(C)=CCC/C(C)=C/c1ccccc1OCCCN(C)C(C)C	< 5.60
CC(=O)Nc1ccc(OCCCNC(C)C)cc1	< 5.60
CC(C)NCCCOc1ccc(-c2cccnc2)cc1	< 5.60
C=CCc1cc(N)ccc1OCCCNC(C)C	6.60
CC(C)NCC(O)COc1ccc(-c2ccccc2)cc1 (stereo not given)	5.52
CCOC(=O)c1ccc(OCC(O)CNC(C)C)cc1 (stereo not given)	5.85
CCC(=O)Nc1ccc(OCC(O)CNC(C)C)c(Cc2ccccc2)c1 (stereo not given)	6.05
CC(C)NCC(O)COc1ccccc1Cc1ccccc1 (stereo not given)	5.06
CC(C)NCCCOc1cccc(-c2ccccc2)c1	6.22
CCCCOc1ccc(OCC(CNC(C)C)OC)cc1 (stereo not given)	5.48
CC(C)=CCC/C(C)=C/CC/C(C)=C/CCOP(=O)(O)C(=O)O	4.52
C=CCc1ccccc1OCC(O)CNC(C)C (stereo not given) [ALPRENOLOL]	5.38

Compounds with a higher pIC50, results first:

pIC50	SMILES
7.92	CC(C)NCCCOc1ccccc1Cc1ccccc1
11.40	C=CCc1cc(-c2ccccc2)ccc1OCCCNC(C)C
8.35	C=CCc1cc(C(=O)CCC)ccc1OCC(O)CNC(C)C (stereo not given)
7.25	CCCCOc1ccc(OCCCNC(C)C)cc1
9.22	C=CCc1cc(OCCCC)ccc1OCCCNC(C)C
7.19	C=CCc1cc(NC(C)=O)ccc1OCCCNC(C)C
9.00	C=CCc1cc(C(=O)CCC)ccc1OCCCNC(C)C
6.77	CC(C)NCCCOc1ccc(-c2ccccc2)cc1
7.25	C=CCc1ccccc1OCCCNC(C)C
10.30	C=CCc1cc(C(=O)OCC)ccc1OCCCNC(C)C
8.52	CCC(=O)Oc1ccc(OCCCNC(C)C)cc1
9.22	CCC(=O)Nc1ccc(OCCCNC(C)C)c(Cc2ccccc2)c1
8.30	C=CCc1cc(NC(=O)CC)ccc1OCCCNC(C)C
